# Assay outcomes: PubChem BioAssay, The Scripps Research Institute Molecular Screening Center
# Most compounds without a hit are left out; they make up all but 4.6% or so of the library.
# GPR7 antagonist: human neuropeptides B/W receptor 1 antagonism; hit rate 1.1% among 290,000; GPR7-expressing cells, fluorescence antagonist assay; AID 1861; inhibition, % at 4.4 µM; in the data active = inhibition above about 16%, passing the limit was not always enough;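 also: cells stimulated with the agonist NPW; 0% = agonist with vehicle and 100% = vehicle without agonist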
# Target sequence (P48145 whole entry, looked up): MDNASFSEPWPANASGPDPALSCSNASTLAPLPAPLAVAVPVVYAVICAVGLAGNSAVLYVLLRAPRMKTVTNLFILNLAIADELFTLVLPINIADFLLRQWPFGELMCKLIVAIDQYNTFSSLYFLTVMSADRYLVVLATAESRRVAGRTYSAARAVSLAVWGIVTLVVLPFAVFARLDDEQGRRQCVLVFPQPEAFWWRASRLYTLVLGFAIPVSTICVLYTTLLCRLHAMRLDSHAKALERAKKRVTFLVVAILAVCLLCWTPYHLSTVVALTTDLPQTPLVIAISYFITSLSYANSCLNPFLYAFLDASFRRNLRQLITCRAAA
# OX1R antag-1: human HCRTR1 antagonism | CHO/OX1R cells, Fluo-8 calcium fluorescence, orexin A | inhibition, % at 5 µM | hit rate 0.43% among 330,000 | AID 434989;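 active = inhibition above its plate's threshold, mean inhibition of all tested compounds on the plate plus 3 SD, cut at about 37% in these data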;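 also: 0% = orexin A challenge wells and 100% = SB-334867-A antagonist wells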
# TAAR1 antagonist: human TAAR1 antagonism | hit rate 1.5% among 360,000 | inhibition, % at 3 µM | CHO RD-HGA16 TAAR1, Fluo-8 calcium fluorescence, antagonist;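 active = inhibition above a per-plate cutoff, the mean inhibition of test compounds on that plate plus 3 SD, cut at about 49% in these data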;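 also: 0% = DMSO plus EC80 beta-PEA response and 100% = DMSO alone without agonist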
# Target sequence (Q96RJ0 whole entry, looked up): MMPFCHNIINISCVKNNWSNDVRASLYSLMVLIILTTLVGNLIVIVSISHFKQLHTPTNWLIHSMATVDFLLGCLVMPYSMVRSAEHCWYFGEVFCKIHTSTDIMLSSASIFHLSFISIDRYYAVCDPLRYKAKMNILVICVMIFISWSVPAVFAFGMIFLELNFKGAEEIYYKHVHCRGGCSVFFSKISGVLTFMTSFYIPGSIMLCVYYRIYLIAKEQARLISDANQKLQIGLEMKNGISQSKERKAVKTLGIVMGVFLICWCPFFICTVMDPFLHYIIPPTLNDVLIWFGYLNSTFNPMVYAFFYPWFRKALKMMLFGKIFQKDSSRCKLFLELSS
#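 Test system: CHO RD-HGA16 cells bearing hTAAR1 | Reagent: β-PEA, EC80 | Compound dosing: 3 µM, single point | Schedule: Dye loading 75 min at 37 °C, then 30 min room temperature | Signal: Calcium fluorescence with Fluo-8 | Evaluation: Percent inhibition of PEA-evoked calcium signal, max/basal emission ratio | Control set: DMSO-only wells and EC80 β-PEA-stimulated wells | Repeats: Singlicate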
# OX1R antag-2: blocks the human orexin 1 receptor. O43613. OX1R-expressing cells, FRET antagonist read-out. inhibition, % at 6.6 µM. hit rate 1.8% among 330,000. AID 485270; in the data active = inhibition mostly above about 38%, no sharp cut-off; inactive = mostly below about 40%;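 also: 0% = agonist challenge alone and 100% = reference antagonist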
# TAAR1 ag: agonists of human TAAR1; activation, % at 3 µM; CHO RD-HGA16 TAAR1, Fluo-8 calcium fluorescence; vehicle wells 0%, saturating PEA agonist 100%; hit rate 0.99% among 360,000;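 active = activation above the mean activation of all test compounds in the run plus 3 SD, cut at about 38% in these data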
#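 Assay system – CHO-derived RD-HGA16 cells with stable Gα16 and human TAAR1 · Compound dosing – one-point dosing at 3 µM (nominal) · Incubation – 17-24 h seeding, 75 min 37 °C dye, 30 min RT · Measured by – kinetic Fluo-8 calcium fluorescence · Control set – DMSO vehicle as 0%, PEA at EC100 as 100% · Repeats – single well for each compound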
# CHO parental Ca: counter-screen for OX1R antagonists: effect in parental CHO cells; parental CHO-K1, ATP-induced calcium, Fluo-8 fluorescence; inhibition, % at 5.6 µM; hit rate 0.63% among 330,000; AID 463079;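 active = inhibition above that plate's mean sample inhibition plus 3 SD, cut at about 26% in these data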;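 also: 0% = ATP-challenged DMSO wells and 100% = DMSO wells without ATP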
#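 Assay system – parental CHO cells · Reagent – ATP stimulus · Detection – intracellular calcium via Fluo-8 no-wash fluorescent dye · Evaluation – percent inhibition of ATP-evoked calcium rise, normalized to controls · Controls – ATP wells versus no-ATP DMSO wells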
# * hit, by the source's call; x = no result given; ! = a repeat was not active.
SMILES,GPR7 antagonist,OX1R antag-1,TAAR1 antagonist,OX1R antag-2,TAAR1 ag,CHO parental Ca
C=C1C(=O)OC2CC3(C)OC3C3OC3C3=CC(OC3=O)C12 (stereo not drawn),x,x,8,x,2,x
Cc1nc2ccccc2c(=O)n1-c1ccncc1,11,6,-30,8,2,18
Cc1cccc(C(=O)Nc2ccc3c(c2)CC2(C(=O)N(C)C(=O)N(C)C2=O)C2CCCN32)c1 (stereo not drawn),-16,-15,x,6,x,-25
Cc1nc2ccccc2c(=O)n1-c1cc([N+](=O)[O-])cc([N+](=O)[O-])c1,-21,-30,-14,74*,0,-16
O=C1NCN(c2ccccc2)C12CCN(C(CCc1ccccc1)c1nnnn1Cc1ccccc1)CC2 (stereo not drawn),x,x,19,x,0,x
O=C1NC(=O)N(c2ccc3c(c2)OCO3)C(=O)/C1=C\c1ccc(N2CCCCC2)o1,-5,-4,-2,71*,27,-5
COc1cc(CCN)c(OC)cc1C,x,x,8,x,32,x
COc1ccc(-c2cc(=NCC(=O)O)c3ccccc3o2)cc1,5,-19,x,64*,x,-26
COc1ccccc1CN1CCN(C(=O)COc2cccc(C)c2)CC1,15*,-16,-4,1,11,-11
CC(C)(C)c1cc(C=C(C#N)C#N)cc(C(C)(C)C)c1O,x,-12,37,44*,1,-5
COc1cc(CNCCc2c[nH]c3ccccc23)cc(OC)c1OC,x,x,7,x,1,x
COc1ccc(-n2c(-c3ccccc3F)nc3ccccc3c2=O)cc1,x,x,8,x,-2,x
COc1ccccc1CNCCc1ccc(F)cc1,-3,-21,-9,4,41*,-19
CC[C@@H]1C[C@H]2CC[C@H](O2)[C@H](C)C(=O)O[C@@H](C)C[C@@H]2CC[C@@H](O2)[C@@H](C)C(=O)O[C@H](C)C[C@H]2CC[C@H](O2)[C@H](C)C(=O)O[C@@H](C)C[C@@H]2CC[C@@H](O2)[C@@H](C)C(=O)O1,x,x,-15,x,7,x
Cc1ccc2c(C)c3ccc4ccccc4c3c[n+]2c1,x,x,-12,x,-1,x
CC1C2Cc3ccc(O)cc3C1(C)CCN2CC1CC1 (stereo not drawn),x,x,12,x,1,x
O=C1NC(=O)C(=Cc2ccc(-c3ccc(S(=O)(=O)N4CCOCC4)cc3)o2)C(=O)N1,-1,-8,-2,31,8,4
COC(=O)C1=C(c2ccc3ccccc3c2)C[C@@H]2CC[C@H]1N2C,x,-9,-1,17,18,-12
O=c1[nH]c(O)c(N=Nc2ccc(S(=O)(=O)N3CCOCC3)cc2)c(=O)[nH]1,-5,5,-7,44,2,-7
COC(=O)c1ccccc1N=Cc1c(O)[nH]c(=S)[nH]c1=O,-4,-15,-3,18,1,-3
O=[N+]([O-])c1ccc(OP(=O)(O)Oc2ccc([N+](=O)[O-])cc2)cc1,x,x,2,x,1,x
COc1cccc(C(=O)NCCN2CCC3(CC2)C(=O)NCN3c2ccccc2)c1,x,x,5,x,10,x
O=c1c2cc(Br)ccc2[nH]c(=S)n1-c1ccccc1,29*,15,30,35,0,-4
Clc1ccc(CCC(Cn2ccnc2)Sc2c(Cl)cccc2Cl)cc1 (stereo not drawn),x,-2,29,28,9,9
Cc1ccc(N2C(=O)NC(=O)/C(=C/C=C/c3ccco3)C2=O)cc1,-2,2,51*,15,37,-10
SMILES,GPR7 antagonist,OX1R antag-1,TAAR1 antagonist,OX1R antag-2,TAAR1 ag,CHO parental Ca
CC(C)c1ccc(C2NCc3ccccc3-n3cccc32)cc1 (stereo not drawn),19,x,63*,x,29,x
O=c1[nH]c(=S)[nH]c(O)c1N=Nc1ccc(OC(F)F)cc1,5,-13,-4,50*,0,-12
O=C1NC(=O)C(C2CCOC2=O)N1 (stereo not drawn),x,x,-10,x,2,x
Cc1ccc(C(O)(C(=O)OC(C)C)C(O)c2ccccc2)cc1 (stereo not drawn),x,x,-10,x,0,x
CN1CCc2cccc(Cl)c2CC1,x,-2,86*,11,102*,-4
COc1cc2c(cc1OC)-c1c(OC)c(OC)c(OC)c3ccnc(c13)C2=O,3,-6,x,68*,x,-24
O=C1NC(=O)C(=Cc2ccc(SC3CCCCC3)o2)C(=O)N1,-16,-9,59*,21,30,1
C[C@]12CCC3C(CC[C@H]4C[C@H](O)CC[C@]34C)C1C[C@H](O)[C@@H]2O (stereo partly drawn),x,6,60*,5,18,0
CN1CCc2cc3c(c4c2C1Cc1ccccc1-4)OCO3 (stereo not drawn),-7,-26,-23,74*,0,-20
O=[N+]([O-])c1ccc(N2CCCCC2)c2ncccc12,-3,-23,3,44,0,-6
COc1ccccc1N,x,x,-11,x,2,x
N#Cc1ccc2nc(-c3ccc(CN4CCC(n5nnc6ccccc65)CC4)cc3)c(-c3ccccc3)nc2c1,x,x,46,x,-1,x
Nc1ncc([N+](=O)[O-])s1,x,0,-18,36*,2,-7
CC/C(=C\C=C\[C@@H]1C=C[C@@H]2CCC[C@H]2[C@@H]1C(=O)c1ccc[nH]1)[C@@H]1O[C@@H]([C@@H](C)C(=O)O)CC[C@@H]1C,10,25,x,10,x,48*
COC(=O)C1=C(C(=O)OC)C2OC1c1cc3ccccc3cc12,x,x,58*,x,20,x
CCC(c1nnnn1-c1ccc2c(c1)OCCO2)N1CCC(n2c(=O)[nH]c3ccccc32)CC1 (stereo not drawn),x,x,66*,x,18,x
Cc1ccc(N2C(=O)NC(=O)/C(=C\C=C\c3ccco3)C2=O)cc1,-6,-5,39,10,33,-8
O=c1[nH]c2ccccc2n1C1CCN(C(c2nnnn2-c2ccc3c(c2)OCCO3)C2CC2)CC1 (stereo not drawn),x,x,62*,x,15,x
CSCCC(c1nnnn1-c1ccc2c(c1)OCCO2)N1CCC(n2c(=O)[nH]c3ccccc32)CC1 (stereo not drawn),x,x,62*,x,13,x
Cc1ccccc1N1C(=O)NC(=O)/C(=C/c2ccc(N3CCOCC3)o2)C1=O,-7,1,-2,48*,5,6
COc1ccc(-c2cc(=NCCCCCC(=O)O)c3cc(C)ccc3o2)cc1,5,x,-1,x,0,x
